Laboratory results from ChEMBL document CHEMBL1147446, “Antagonists of human CCR5 receptor containing 4-(pyrazolyl)piperidine side chains. Part 3: SAR studies on the benzylpyrazole segment” (Bioorg Med Chem Lett, 2004).

What was measured:
HeLa [1] = assay: Antiviral activities in a cell culture HIV-1 infectivity inhibition assay using HeLa cells; format: functional; conditions: Homo sapiens
[2] = target: C-C chemokine receptor type 5 (Homo sapiens, UniProt P51681); assay: Inhibitory concentration for displacement of [125I]-MIP-1 alpha from recombinant human CC chemokine receptor 5 (CCR5) expressed in CHO cell; format: cell-based
Summary of the method: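 Competitive binding to CCR5 on CHO cell membranes, read as displacement of [125I]-labeled MIP-1α. IC50 values are means of triplicate determinations. Standard errors were normally <15% within an assay. Assay-to-assay variation was within ±2-fold, judged from a standard compound.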

HeLa [3] = assay: Antiviral activities in a cell culture HIV-1 infectivity inhibition assay using HeLa cells plus 50% normal human serum; format: functional

Chain of C-C chemokine receptor type 5 (P51681 whole entry): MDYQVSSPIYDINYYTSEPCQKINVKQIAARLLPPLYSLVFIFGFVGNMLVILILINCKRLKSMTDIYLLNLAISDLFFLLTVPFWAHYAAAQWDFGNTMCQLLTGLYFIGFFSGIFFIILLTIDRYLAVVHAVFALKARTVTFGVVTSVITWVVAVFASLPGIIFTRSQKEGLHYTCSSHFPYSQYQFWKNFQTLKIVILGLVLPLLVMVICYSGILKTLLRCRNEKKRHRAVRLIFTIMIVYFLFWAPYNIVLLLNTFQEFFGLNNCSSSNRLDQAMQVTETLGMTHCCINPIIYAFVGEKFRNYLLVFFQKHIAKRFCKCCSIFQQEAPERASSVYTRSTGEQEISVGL

| SMILES | IC90 (HeLa [1]) [nM] | IC50 [2] [nM] | IC90 (HeLa [3]) [nM] |
| --- | --- | --- | --- |
| CC[C@H](C)[C@H](C(=O)O)N1C[C@H](CN2CCC(c3cc(Cc4ccc(Oc5ccccc5)cc4)nn3CC)CC2)[C@@H](c2cccc(F)c2)C1 | 1.2 | 0.4 | 100 |
| CCn1nc(Cc2cccc3ccccc23)cc1C1CCN(C[C@H]2CN([C@@H](C(=O)O)C(C)(C)C)C[C@@H]2c2cccc(F)c2)CC1 | < 0.14 | 0.2 | 11 |
| CC[C@H](C)[C@H](C(=O)O)N1C[C@H](CN2CCC(c3cc(Cc4cccc5ccccc45)nn3CC)CC2)[C@@H](c2cccc(F)c2)C1 | < 0.14 | 0.4 | 11 |
| CCOc1cccc(Cc2cc(C3CCN(C[C@H]4CN([C@@H](C(=O)O)C(C)(C)C)C[C@@H]4c4cccc(F)c4)CC3)n(CC)n2)c1 | < 0.14 | 0.4 | 100 |
| CCn1nc(Cc2cccc(C#N)c2)cc1C1CCN(C[C@H]2CN([C@@H](C(=O)O)C(C)C)C[C@@H]2c2cccc(F)c2)CC1 | 3.7 | 1.7 | 100 |
| CCn1nc(Cc2cc(C(F)(F)F)cc(C(F)(F)F)c2)cc1C1CCN(C[C@H]2CN([C@@H](C(=O)O)C(C)C)C[C@@H]2c2cccc(F)c2)CC1 | 100 | 3.2 | > 300 |
| CCOc1ccc(Cc2cc(C3CCN(C[C@H]4CN([C@@H](C(=O)O)[C@@H](C)CC)C[C@@H]4c4cccc(F)c4)CC3)n(CC)n2)cc1F | < 0.14 | 0.7 | 11 |
| CCn1nc(Cc2ccc3ccccc3c2)cc1C1CCN(C[C@H]2CN([C@@H](C(=O)O)C(C)(C)C)C[C@@H]2c2cccc(F)c2)CC1 | < 0.14 | 0.2 | 100 |
| CCn1nc(Cc2ccc(OCc3ccccc3)cc2)cc1C1CCN(C[C@H]2CN([C@@H](C(=O)O)C(C)(C)C)C[C@@H]2c2cccc(F)c2)CC1 | 3.7 | 1.1 | 300 |
| CC[C@H](C)[C@H](C(=O)O)N1C[C@H](CN2CCC(c3cc(Cc4cc(C(F)(F)F)cc(C(F)(F)F)c4)nn3CC)CC2)[C@@H](c2cccc(F)c2)C1 | 11 | 2.1 | > 300 |
| CCCOc1ccc(Cc2cc(C3CCN(C[C@H]4CN([C@@H](C(=O)O)[C@H](C)CC)C[C@@H]4c4cccc(F)c4)CC3)n(CC)n2)cc1 | 1.2 | 1.2 | 300 |
| CC[C@H](C)[C@H](C(=O)O)N1C[C@H](CN2CCC(c3cc(Cc4ccc(-c5ccccc5)cc4)nn3CC)CC2)[C@@H](c2cccc(F)c2)C1 | 0.4 | 0.3 | 33 |
| CCn1nc(Cc2ccc(OC)c(C#N)c2)cc1C1CCN(C[C@H]2CN([C@@H](C(=O)O)C(C)(C)C)C[C@@H]2c2cccc(F)c2)CC1 | < 0.14 | 0.9 | 33 |
| CC[C@@H](C)[C@H](C(=O)O)N1C[C@H](CN2CCC(c3cc(Cc4ccc(OCC(F)(F)F)cc4)nn3CC)CC2)[C@@H](c2cccc(F)c2)C1 | 3.7 | 0.5 | 100 |
| CCn1nc(Cc2cc(F)cc(F)c2)cc1C1CCN(C[C@H]2CN([C@@H](C(=O)O)C(C)C)C[C@@H]2c2cccc(F)c2)CC1 | 11 | 2.6 | 300 |
| CC[C@@H](C)[C@H](C(=O)O)N1C[C@H](CN2CCC(c3cc(Cc4cccc(CN)c4)nn3CC)CC2)[C@@H](c2cccc(F)c2)C1 | 3.7 | 2.7 | 33 |
| CCn1nc(Cc2ccccc2)cc1C1CCN(C[C@H]2CN([C@@H](C(=O)O)C3CCCCC3)C[C@@H]2c2cccc(F)c2)CC1 | – | – | 100 |
| CC[C@H](C)[C@H](C(=O)O)N1C[C@H](CN2CCC(c3cc(Cc4ccc5c(c4)OCO5)nn3CC)CC2)[C@@H](c2cccc(F)c2)C1 | < 0.14 | 0.5 | 100 |
| CC[C@@H](C)[C@H](C(=O)O)N1C[C@H](CN2CCC(c3cc(Cc4cccc5ccccc45)nn3CC)CC2)[C@@H](c2cccc(F)c2)C1 | < 0.14 | 0.2 | 33 |
| CCCCOc1ccc(Cc2cc(C3CCN(C[C@H]4CN([C@@H](C(=O)O)C(C)(C)C)C[C@@H]4c4cccc(F)c4)CC3)n(CC)n2)cc1 | 1.2 | 0.8 | 33 |
| CCn1nc(Cc2ccc(Oc3ccccc3)cc2)cc1C1CCN(C[C@H]2CN([C@@H](C(=O)O)C(C)C)C[C@@H]2c2cccc(F)c2)CC1 | 11 | 0.6 | > 300 |
| CC[C@@H](C)[C@H](C(=O)O)N1C[C@H](CN2CCC(c3cc(Cc4ccc(S(=O)(=O)c5ccccc5)cc4)nn3CC)CC2)[C@@H](c2cccc(F)c2)C1 | 0.4 | 1.1 | 33 |

Further lines, with some results ahead:

| IC90 (HeLa [1]) [nM] | IC50 [2] [nM] | SMILES | IC90 (HeLa [3]) [nM] |
| --- | --- | --- | --- |
| < 0.14 | 1.1 | CCn1nc(Cc2ccc(OC)cc2)cc1C1CCN(C[C@H]2CN([C@@H](C(=O)O)C3CCCCC3)C[C@@H]2c2cccc(F)c2)CC1 | 33 |
| 1.2 | 3.1 | CCn1nc(Cc2ccc(C#N)cc2)cc1C1CCN(C[C@H]2CN([C@@H](C(=O)O)C(C)C)C[C@@H]2c2cccc(F)c2)CC1 | 100 |
| 0.4 | 1.1 | CCn1nc(Cc2ccc(O)cc2)cc1C1CCN(C[C@H]2CN([C@@H](C(=O)O)C(C)(C)C)C[C@@H]2c2cccc(F)c2)CC1 | 11 |
| 3.7 | 1.1 | CCn1nc(Cc2ccc(F)c(F)c2)cc1C1CCN(C[C@H]2CN([C@@H](C(=O)O)C(C)C)C[C@@H]2c2cccc(F)c2)CC1 | 300 |
| < 0.14 | 1 | CCOc1ccc(Cc2cc(C3CCN(C[C@H]4CN([C@@H](C(=O)O)C5CCCCC5)C[C@@H]4c4cccc(F)c4)CC3)n(CC)n2)cc1 | 33 |
| 11 | 2 | CCn1nc(Cc2ccc(OC(C)(C)C)cc2)cc1C1CCN(C[C@H]2CN([C@@H](C(=O)O)C(C)(C)C)C[C@@H]2c2cccc(F)c2)CC1 | 300 |
| 1.2 | 0.6 | CCn1nc(Cc2ccc(OCC(F)(F)F)cc2)cc1C1CCN(C[C@H]2CN([C@@H](C(=O)O)C(C)(C)C)C[C@@H]2c2cccc(F)c2)CC1 | 100 |
| 0.4 | 0.8 | CCCCOc1ccc(Cc2cc(C3CCN(C[C@H]4CN([C@@H](C(=O)O)C5CCCCC5)C[C@@H]4c4cccc(F)c4)CC3)n(CC)n2)cc1 | 33 |
| 0.4 | 1.4 | CC[C@H](C)[C@H](C(=O)O)N1C[C@H](CN2CCC(c3cc(Cc4ccc(O)cc4)nn3CC)CC2)[C@@H](c2cccc(F)c2)C1 | 11 |
| 1.2 | 0.8 | CC[C@@H](C)[C@H](C(=O)O)N1C[C@H](CN2CCC(c3cc(Cc4ccc(C(C)(C)C)cc4)nn3CC)CC2)[C@@H](c2cccc(F)c2)C1 | 300 |
| < 0.14 | 0.8 | CCn1nc(Cc2ccc(OC(C)(C)C)cc2)cc1C1CCN(C[C@H]2CN([C@@H](C(=O)O)C(C)C)C[C@@H]2c2cccc(F)c2)CC1 | 100 |
| 1.2 | 0.6 | CCn1nc(Cc2ccc(OC(F)(F)F)cc2)cc1C1CCN(C[C@H]2CN([C@@H](C(=O)O)C(C)(C)C)C[C@@H]2c2cccc(F)c2)CC1 | 100 |
| < 0.14 | 0.2 | CCn1nc(Cc2ccc(OC3CC3)cc2)cc1C1CCN(C[C@H]2CN([C@@H](C(=O)O)C3CCCCC3)C[C@@H]2c2cccc(F)c2)CC1 | 33 |
| < 0.14 | 0.4 | CCn1nc(Cc2ccc(OC3CC3)cc2)cc1C1CCN(C[C@H]2CN([C@@H](C(=O)O)C(C)(C)C)C[C@@H]2c2cccc(F)c2)CC1 | 33 |
| 0.4 | 0.8 | CCCOc1ccc(Cc2cc(C3CCN(C[C@H]4CN([C@@H](C(=O)O)C(C)(C)C)C[C@@H]4c4cccc(F)c4)CC3)n(CC)n2)cc1 | 300 |
| < 0.14 | 1 | CCn1nc(Cc2cccc(F)c2)cc1C1CCN(C[C@H]2CN([C@@H](C(=O)O)C3CCCCC3)C[C@@H]2c2cccc(F)c2)CC1 | 33 |
| 1.2 | 1 | CCn1nc(Cc2ccc(OC3CC3)cc2)cc1C1CCN(C[C@H]2CN([C@@H](C(=O)O)C(C)C)C[C@@H]2c2cccc(F)c2)CC1 | 300 |
| < 0.14 | 0.5 | CCn1nc(Cc2ccccc2F)cc1C1CCN(C[C@H]2CN([C@@H](C(=O)O)C3CCCCC3)C[C@@H]2c2cccc(F)c2)CC1 | 33 |
| < 0.14 | 0.9 | CCn1nc(Cc2cc(F)cc(F)c2)cc1C1CCN(C[C@H]2CN([C@@H](C(=O)O)C3CCCCC3)C[C@@H]2c2cccc(F)c2)CC1 | 11 |
| < 0.14 | 1.5 | CCn1nc(Cc2ccc(OC)cc2)cc1C1CCN(C[C@H]2CN([C@@H](C(=O)O)C(C)(C)C)C[C@@H]2c2cccc(F)c2)CC1 | 33 |
| 0.4 | 1.5 | CCn1nc(Cc2ccc(C(F)(F)F)cc2)cc1C1CCN(C[C@H]2CN([C@@H](C(=O)O)C3CCCCC3)C[C@@H]2c2cccc(F)c2)CC1 | 33 |
| 0.4 | 0.5 | CC[C@@H](C)[C@H](C(=O)O)N1C[C@H](CN2CCC(c3cc(Cc4ccc(C(F)(F)F)cc4)nn3CC)CC2)[C@@H](c2cccc(F)c2)C1 | 100 |
| 0.4 | 0.8 | CCn1nc(Cc2ccc(S(=O)(=O)c3ccccc3)cc2)cc1C1CCN(C[C@H]2CN([C@@H](C(=O)O)C3CCCCC3)C[C@@H]2c2cccc(F)c2)CC1 | 33 |
| 1.2 | 0.5 | CCn1nc(Cc2ccc(Oc3ccccc3)cc2)cc1C1CCN(C[C@H]2CN([C@@H](C(=O)O)C3CCCCC3)C[C@@H]2c2cccc(F)c2)CC1 | 100 |
| 33 | 1.1 | CCn1nc(Cc2ccc(F)cc2)cc1C1CCN(C[C@H]2CN([C@@H](C(=O)O)C3CCCCC3)C[C@@H]2c2cccc(F)c2)CC1 | – |
